Reference: the EternaBench riboswitch data

Tested on: MS2 coat protein
Assay: apparent Kd, MS2 coat protein; higher = weaker binding; RNA-MaP array; FMN 200 µM where present
In short: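 Green signal was scaled to red-channel RNA signal and control-cluster median Fmax, and the apparent Kd was taken as the median of filtered per-cluster binding-curve fits. The binding series used SNAP-549-labelled MS2 coat protein from 0.7 or 1.5 nM, doubling to 3 µM, on designs transcribed by stalled E. coli RNA polymerase on Illumina sequencing-chip clusters. Each series ran without and then with constant ligand in 100 mM Tris-HCl pH 7.5, 80 mM KCl, 4 mM MgCl2, BSA, DTT, yeast tRNA and Tween-20.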

[1] = designed as: OFF switch for flavin mononucleotide, no ligand
[2] = ligand present: flavin mononucleotide, designed as: OFF switch for flavin mononucleotide
[3] = designed as: ON switch for flavin mononucleotide, no ligand
[4] = ligand present: flavin mononucleotide, designed as: ON switch for flavin mononucleotide

Sequence | apparent Kd [1] | apparent Kd [2] | apparent Kd [3] | apparent Kd [4]
AAAUUAAGGAGAGGAUAUUGACAUGAGGAUCACCCAUGUAUUUGGGAGUGUUUACUGAAUUCUUACGAGAAGGCUUACGAAAUU | 308 nM | 234 nM | – | –
UCGAAGUCCGCCGGACGGCGAGCGAGAAGGCACAAUGAAACGACUCUACAUGAGGAUCACCCAUGUGAGGAUAUCGCGACCUAG | 8.27 nM | 57.7 nM | – | –
GUCAGCUGGUGAGGAUAUACAACACUGCUUCGGCAGUGUAUUAAGAUCACAUGAGGAUCACCCAUGUAGAAGGCACGAGCUGAU | 13.1 nM | 207 nM | – | –
UUUUAACAUGAGGAUCACCCAUGUGAGGAUAUCGAAAUUUUUAUUAAUAUUAAUAAAACGAGAAGGCACAUUUU | 56 nM | 69.3 nM | – | –
GGUGCUAUGUAGAAGGCAGAUCUGAUUCAGAUCUGAGGAUAUACAUGAGGAUCACCCAUGUUAUGCACCAGCACGAGAGUGCAA | 7.12 nM | 12.8 nM | – | –
UAAUCUCAGAUAGGAUAUAUAGGAUAACUUAAGACCUAACAUGAGGAUCACCCAUGUGAUUAUUCGUAGAAGGAUCAAUGACCC | – | – | 189 nM | 200 nM
CGCAAACAUGAGGAUCACCCAUGUCAAUGUGAUCAAGGAUAUGGGUUCCUAAACGGAACACCAGAAGGUGAGUAGA | – | – | 85.2 nM | 23.8 nM
AAAGAAACAGGAUAUGUAGGCUGCGACAUGAGGAUCACCCAUGUGUCGGUAUACAGUCCUAUAGAAGGGUUAUGAC | 15.5 nM | 20.1 nM | – | –
AUCAGCUCGUCAGGAUAUACGUCACUGCGUCAGCAGUGUGGUAGGAUCACAUGAGGAUCACCCAUGUAGAAGGGACGAGCUGAU | 23.8 nM | 297 nM | – | –
UGAUAGGACAGAGGAUAUGCUGAUAGGAUCUACUAUCGAAGAAUCCUCACAUGAGGAUCACCCAUGUAGAAGGCUGUCCUAUCU | 12 nM | 143 nM | – | –
UAUAUAUAGUAAGGAUAUGUAUUUAUUUUAUUAACAGAAGGUACUGACAUGAGGAUCACCCAUGUUUUAGUGUGGGCAUGUAGA | 103 nM | 146 nM | – | –
ACCUUGUCAGGAUAUCCUAUUUUUUGUUUUAUAUUUACUAUGGAGAAGGGACAUGAGGAUCACCCAUGUUGGUC | 38.8 nM | 50.2 nM | – | –
UCUCGCUGGCGAGGAUAUCCUGUGCGGUUCCGGCUCGUGUCUGUUACAUGAGGAUCACCCAUGUGGGAGAAGGUGCCUGUGGCU | 32.7 nM | 32.6 nM | – | –
UUUUUACAUGAGGAUCACCCAUGUCAGGAUAUCAUUAUAUUUUAUUAUUUUAUUUAUAUGAGAAGGGACUAUUA | 87.7 nM | 60.1 nM | – | –
UUUUAAUAAAAGAAGGAGCACUACAUGAGGAUCACCCAUGUGUUAGUAGUUAGGAUAUUUAAUAACAUGAGGAUCACCCAUGUA | – | – | 194 nM | 87 nM
UCGUGUUAUACAGGAUAUGUUUAGGUAUAAUCAUUCAGUUAUUAAUUAAUGACAGAAGGGUAAACAUGAGGAUCACCCAUGUCA | 179 nM | 121 nM | – | –
AAUUAUUUACAGAAGGAGUAAGAUUUUGUAUUACUAGGAUAUGUUAACAUGAGGAUCACCCAUGUGUUUGUUGGUUUUUUAUGU | 16.1 nM | 14.8 nM | – | –
UUCAGCUCGUGAGGAUAUACAUGUGCUGGAAACAGCAUUAUAUUUUUCACAUGAGGAUCACCCAUGUAGAAGGCACGAGCUGAG | 15.7 nM | 27.3 nM | – | –
CUUAUGUGAGGAUAUCAGUAGUAAUACAAUAGUAUUACUACUGAGAAGGCACAUGAGGAUCACCCAUGUUCCUU | 28.1 nM | 131 nM | – | –
AUGUGGUGCGUAGGAUAUCAUUGAGGGUAACCCUGAGAAGGACGUGAGGACAUGAGGAUCACCCAUGUGGAUCACCCAUGUCAU | 150 nM | 301 nM | – | –
CGAAGAGGAAGUGAAAGGCGGGACAGAAGGGCACCGGGUCAGCGUCACAUGAGGAUCACCCAUGUGCAGGAUAUGUCGACCCAC | 6.54 nM | 30.4 nM | – | –
CCUAAGGACACAGGAUAUAGCGUGGCGGCUGGACUCCAACGGCGAACGGCGCUAGAAGGGUGACCACAUGAGGAUCACCCAUGU | – | – | 495 nM | 206 nM
UUUUUAUAACAAGGAUAUACUAAACAUGAGGAUCACCCAUGUAAUAUUAUGAGUGAGAGAGAUAAGUAGAAGGUGUAUUAUUUU | 100 nM | 137 nM | – | –
UAUUUUAACUAAGGAUAUCUAUAUUAUUUUGAAACAUGAGGAUCACCCAUGUUCAUGGGAUUAUAGGAGAAGGUAGAUGAAUAA | – | – | 14.6 nM | 9.54 nM
UUGCAGUGCGGGUAGGAUAUGUAGGGUGGUACAUGAGGAUCACCCAUGUGUCCACCCUUCUUCCGGCAGAAGGGCCUGUCACUGC | – | – | 15.2 nM | 13.5 nM
UCCUUGUUCUGAGGAUAUCCGCGGUUCCCAAAAGGAGAAGGCAGGACAUGAGGAUCACCCAUGUACCCAGAAAACGUGCAGAGU | 9.85 nM | 37.4 nM | – | –
GGUUGUCAUCGUCGUCCUUUCGGUACAUGAGGAUCACCCAUGUAGGAUAUGCUGCAUUCGAUGUGGCAGAAGGGCGUGUGUGUU | 16.7 nM | 18.4 nM | – | –
AAGUAGGUAGGAUAUACAUGGAUAUACAUUCAUGUGGACCUACAUGAGGAUCACCCAUGUAGAAGGACCUACUA | 36.9 nM | 79.1 nM | – | –

Sequence | apparent Kd [1] | apparent Kd [2] | apparent Kd [3] | apparent Kd [4]
GGAUAGGACAGAGGAUAUACGUGCUAGAGAUACUAGCAAAAUUUCCUCACAUGAGGAUCACCCAUGUAGAAGGCUGUCCUAUCC | 18.5 nM | 435 nM | – | –
UGUCCAUAGCAGAAGGACAUGAGGAUCACCCAUGUAAUCAUACAAAUAUAUGUAGGAUAUGCUAUGGACUAAGAGCGAAAGCUC | 6.14 nM | 6.74 nM | – | –
AUCAGCUCGUGAGGAUAUACGUCACUGCGUCAGCAGUGUGGUAAGAUCACAUGAGGAUCACCCAUGUAGAAGGCACGAGCUGAU | 66.2 nM | 837 nM | – | –
GCAAAGCCUGACAUGAGGAUCACCCAUGUUAGAUUGUUAUGUCAGGAUAUUGUCUAGAAACUAGACAAGAAGGGAUGCUUUGCU | – | – | 421 nM | 25.3 nM
AAAAAACAUGAGGAUCACCCAUGUAAUACAACGUCAGGAUAUUGAUUUUAUUAUGUAUUGCAAGAAGGGACUUGUA | – | – | 72.1 nM | 25.4 nM
CAGGUAGACUGAGGAUAUACAAUAAAGACCUAGUCUAUCUAGGUCUCUACAUGAGGAUCACCCAUGUAGAAGGCAGUCUGCCUG | 16 nM | 18.3 nM | – | –
UGUCGGAGCAGAGGAUAUUACAUGAGGAUCACCCAUGUAUGAACCAAUAGCUGGAAACAGCAAUGUAAGAAGGCUUCUCCGACA | 7.13 nM | 45.9 nM | – | –
GGUGCGUAUGUGAGGAUAUGCUGGUCCUUGGAUCAGCAGAAGGCACAUGAGGAUCACCCAUGUGGUGUCGUACU | 282 nM | 26.1 nM | – | –
GUUUCGGGAGGAUAUGCGUGGAUUGUUCUCGUAUGGUGUCUACAUGAGGAUCACCCAUGUAGAAGGUCUGGAGC | 18 nM | 38.6 nM | – | –
GCACUGGAUGUAGGAUAUCAGGACGAUAAGUCCUGAGAAGGACAUGAGGAUCACCCAUGUGAAAAUUCCAGUGCAAAUAAUAUA | 13 nM | 19.1 nM | – | –
GCUGAAAGUACAGGAUAUGAGAUAUAUGAUCACUCAGAAGGGUACCGGGACAUGAGGAUCACCCAUGUACUCUCAGCGAAAAUA | – | – | 165 nM | 553 nM
CUAUUGGUAACAGGAUAUAUGAGUCCUACAUGAGGAUCACCCAUGUAGGUGAUCUAACGAGAUUAGUAGAAGGGUUACCAAUAG | – | – | 16.9 nM | 8.34 nM
AACGGAAUGUAGAAGGGUGACAUGAGGAUCACCCAUGUUCACAUGCGUAUUAAAGUAUGUGAACCACAGGAUAUACUGUCCGUG | – | – | 56.8 nM | 130 nM
AGCUCCGCGGCCACUUAUUGUGCACAUGAGGAUCACCCAUGUCAGGAUAUCCUUGAGCCUCACAAGGAGAAGGGACAUAAGGUU | 643 nM | 334 nM | – | –
CGCAUGUAAGGAUAUUAGUAGUAGUCAGAAUAGACUAUUACUGAGAAGGUACAUGAGGAUCACCCAUGUAAGCG | 62.9 nM | 419 nM | – | –
UAUUAUAUAGAGAAGGACAUGAGGAUCACCCAUGUCGCCGGGCCCGGGAAACCGGGCCCGGCCAUGUAGGAUAUCUAUAUGGUA | 4.96 nM | 5.86 nM | – | –
GACAUGAGGAUCACCCAUGUACAUGAGGAUCACCCAUGUUCUGAGGAUAUAGAUGAGGAUCACCUCUAGAAGGCAGCGCGCGCG | 251 nM | 202 nM | – | –
CCAGCGUAUGUGAGGAUAUGCUGGUCCUUGGAUCAGCAGAAGGCACAUGAGGAUCACCCAUGUAGAGACGUUGG | 27 nM | 29.8 nM | – | –
GAAUAAUUGAUCCAAUUUAUCUACAUGAGGAUCACCCAUGUGCAGGAUAUCGUAAAAUUUAAUAACGAGAAGGGCAAGAACGGU | 135 nM | 385 nM | – | –
UAAUCGUUGCAGAAGGUUAUUUUUUUAACAAGUCUCUUAACAUGAGGAUCACCCAUGUUUUUGAUGAAGGAUAUGCAACGGUAG | 5.89 nM | 6.15 nM | – | –
CAGCUGAAUGUGAGGAUAUGUCUAGCCUCGGCUAGACAGAAGGCACAUGAGGAUCACCCAUGUCUCAACAGCUG | 38.8 nM | 675 nM | – | –
GUGAAGAUAGCAGGAUAUAUAUUUCCUACAUGAGGAUCACCCAUGUAGGUGAUCAGCCGAGUAAAGUAGAAGGGCUAUCUUUAC | – | – | 16.1 nM | 10.7 nM
UGAUACAUGAGGGUCUCCCAUGACAUGAGGAUCACCCAUGUGCAGGAUAUACGUGUGAUGAUAUAGUAGAAGGGCAGUCUAUGU | 449 nM | 537 nM | – | –
UGGACCGAGCUGUCGGUUGGCUGGCAGGAUAUGACAUGAGGAUCACCCAUGUGGGAUCUAAAUUGUCAGAAGGGCCGUUCUGGG | 212 nM | 25.4 nM | – | –
AAAAAAAAAACAUAGGAUAUCCGGGCCGGGACAUGAGGAUCACCCAUGUCAAAAAAAAUUGGCCCGGAGAAGGAUGAAAAAAAAAA | – | – | 15.5 nM | 14.9 nM
GGUACUCAAAGAGUACUUGGUCGAACAUGAGGAUCACCCAUGUAGGAUAUACGAAGCAAGAAGUAGUAGAAGGACGUGUGCAGC | 12.4 nM | 12.1 nM | – | –
GUGUACAGAGGAUAUACAGGAGCUAGGAAACUAGCAACUUCACAUGAGGAUCACCCAUGUAGAAGGCUGUACAC | 15.3 nM | 49.7 nM | – | –
